Data reported in ChEMBL document CHEMBL4177768, “Synthesis and Biological Evaluation of Derivatives of Indoline as Highly Potent Antioxidant and Anti-inflammatory Agents” (J Med Chem, 2018).
The source made the active and inactive calls. No cut-off for these calls is given here.

Legend:
RAW264.7 [1] = assay: Antiinflammatory activity in mouse RAW264.7 cells assessed as reduction in LPS-induced TNF-alpha production at 1 pM to 100 nM incubated for 2 hrs prior to LPS challenge measured after 8 hrs by ELISA; format: functional, cell-based
Procedure, shortened: (§1)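 RAW 264.7 macrophages were plated at 1×10^5 per well, grown overnight and washed with PBS. Compounds in water (final 1 pM-100 nM, medium with 2% FCS) were added 2 h at 37 °C before E. coli 0111:B4 LPS, 2.5 µg/mL. TNF-α was sampled at 8 h; IL-6 and nitrite (Griess) at 24 h. ELISA was used for cytokines. Values are % of the LPS + medium value in each experiment. Budesonide was the reference. 2-3 experiments, 6 wells per concentration.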

RAW264.7 [2] = assay: Cytoprotective activity against H2O2-induced oxidative stress in mouse RAW264.7 cells assessed as cell viability at 1 pM incubated for 2 hrs prior to H2O2 addition measured after 24 hrs by MTT assay (reference value: 68 to 72.8%); format: functional; details: read-out: Activity
RAW264.7 [3] = assay: Antiinflammatory activity in mouse RAW264.7 cells assessed as reduction in LPS-induced IL-6 production at 10 pM incubated for 2 hrs prior to LPS challenge measured after 24 hrs by ELISA; format: functional; parameters: scale not given: the % may be the effect or the level left; procedure, shortened: as §1
[4] = Cytotoxicity against mouse RAW264.7 cells assessed as cell viability at 10^-9 M after 24 hrs by MTT assay relative to control; format: cell-based; details: read-out: Activity
Procedure, shortened: (§2)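 RAW 264.7 cells, seeded at 1×10^4 cells/mL and incubated 24 h, were exposed to compound from 1 pM to 100 nM. Viability was read by MTT (final 0.5 mg/mL, 1 h at 37 °C), with formazan dissolved in DMSO and OD at 570 nm. Results are compared with medium-only cells.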

[5] = Cytotoxicity against mouse RAW264.7 cells assessed as cell viability at 10^-11 M after 24 hrs by MTT assay relative to control; format: cell-based; details: read-out: Activity; procedure, shortened: as §2
[6] = Cytotoxicity against mouse RAW264.7 cells assessed as cell viability at 10^-7 M after 24 hrs by MTT assay relative to control; format: cell-based; details: read-out: Activity; procedure, shortened: as §2
RAW264.7 [7] = assay: Antiinflammatory activity in mouse RAW264.7 cells assessed as reduction in LPS-induced TNF-alpha production at 10 pM incubated for 2 hrs prior to LPS challenge measured after 8 hrs by ELISA; format: functional; parameters: scale not given: the % may be the effect or the level left; procedure, shortened: as §1
RAW264.7 [8] = assay: Antiinflammatory activity in mouse RAW264.7 cells assessed as reduction in LPS-induced nitric oxide production at 1 pM to 100 nM incubated for 2 hrs prior to LPS challenge measured after 24 hrs by Griess assay; format: functional, cell-based; procedure, shortened: as §1
RAW264.7 [9] = assay: Antiinflammatory activity in mouse RAW264.7 cells assessed as reduction in LPS-induced nitric oxide production at 10 pM incubated for 2 hrs prior to LPS challenge measured after 24 hrs by Griess assay; format: functional; parameters: scale not given: the % may be the effect or the level left; procedure, shortened: as §1
[10] = Cytotoxicity against mouse RAW264.7 cells assessed as cell viability at 10^-12 M after 24 hrs by MTT assay relative to control; format: cell-based; details: read-out: Activity; procedure, shortened: as §2
[11] = Cytotoxicity against mouse RAW264.7 cells assessed as cell viability at 10^-10 M after 24 hrs by MTT assay relative to control; format: cell-based; details: read-out: Activity; procedure, shortened: as §2
[12] = Cytotoxicity against mouse RAW264.7 cells assessed as cell viability at 10^-8 M after 24 hrs by MTT assay relative to control; format: cell-based; details: read-out: Activity; procedure, shortened: as §2
RAW264.7 [13] = assay: Cytoprotective activity against H2O2-induced oxidative stress in mouse RAW264.7 cells assessed as decrease in caspase-3 activity at 1 pM incubated for 4 hrs prior to H2O2 addition measured after 90 mins by caspase-GloR reagent-based luminescence assay relative to control; format: functional; parameters: scale not given: the % may be the effect or the level left
Procedure, shortened: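 RAW 264.7 macrophages were pretreated with compound (1 pM or 1 nM) 4 h before H2O2 100 µM. Medium was replaced with fresh DMEM after 90 min and plates were incubated overnight. Caspase-Glo 3/7 reagent was added and luminescence read after 30 min at room temperature. Mean ± SD, 4-6 replicates.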

Mus musculus [14] = assay: Antiinflammatory activity in Balb/C mouse assessed as reduction in LPS-induced TNF-alpha production in spleen at 1 umol/kg, sc administered LPS 15 mins post compound treatment measured after 4 hrs by ELISA; format: functional, organism-based
Procedure, shortened: (§3)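 Male Balb/C mice, 7-8 weeks old, given compound sc (0.1, 1 or 10 µmoles/kg) or saline. LPS 10 mg/kg was given ip 15 min later, and mice were killed 4 h after that. Spleens were homogenized in PBS with protease inhibitor and centrifuged at 14,000 g, 4 °C. Cytokines in plasma and tissue supernatants were measured by ELISA, with protein by BCA. Dexamethasone 5.6 µmoles/kg was the reference. n = 8-10 mice per treatment.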

Mus musculus [15] = assay: Acute toxicity in Balb/C mouse assessed as change in water intake at 100 umol/kg, sc measured over 72 hrs; format: organism-based; details: in vivo
Procedure, shortened: (§4)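 Male Balb/C mice, 24-28 g, groups of 3; single sc injection of compound at 100 μmoles/kg or saline (1 mL/100 g). Food and water intake, body weight and general activity monitored over 72 h against saline-injected animals.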

RAW264.7 [16] = assay: Cytoprotective activity against H2O2-induced oxidative stress in mouse RAW264.7 cells assessed as decrease in LDH release at 1 pM incubated for 2 hrs prior to H2O2 addition by colorimetric assay relative to control; format: functional; parameters: scale not given: the % may be the effect or the level left
Procedure, shortened: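 RAW 264.7 cells were seeded and pretreated with compound before H2O2 100 µM, in serum-free medium. Collected medium was centrifuged and incubated with reaction mix 30 min at room temperature. LDH was measured as NADH formation by colorimetric read at 490 nm. n = 8-10 replicates per concentration.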

Mus musculus [17] = assay: Antiinflammatory activity in Balb/C mouse assessed as reduction in LPS-induced TNF-alpha production in plasma at 1 umol/kg, sc administered LPS 15 mins post compound treatment measured after 4 hrs by ELISA; format: functional, organism-based; procedure, shortened: as §3
Mus musculus [18] = assay: Acute toxicity in Balb/C mouse assessed as change in body weight at 100 umol/kg, sc measured over 72 hrs; format: organism-based; details: in vivo; procedure, shortened: as §4
Mus musculus [19] = assay: Acute toxicity in Balb/C mouse assessed as change in activity at 100 umol/kg, sc measured over 72 hrs; format: organism-based; details: in vivo; procedure, shortened: as §4
RAW264.7 [20] = assay: Cytoprotective activity against H2O2-induced oxidative stress in mouse RAW264.7 cells assessed as cell viability at 10 nM incubated for 2 hrs prior to H2O2 addition measured after 24 hrs by MTT assay (reference value: 68 to 72.8%); format: functional; details: read-out: Activity
RAW264.7 [21] = assay: Antiinflammatory activity in mouse RAW264.7 cells assessed as reduction in LPS-induced IL-6 production at 1 nM incubated for 2 hrs prior to LPS challenge measured after 24 hrs by ELISA; format: functional; procedure, shortened: as §1
Mus musculus [22] = assay: Antiinflammatory activity in Balb/C mouse assessed as reduction in LPS-induced IL6 production in liver at 0.1 to 10 umol/kg, sc administered LPS 15 mins post compound treatment measured after 4 hrs by ELISA; format: functional, organism-based
Mus musculus [23] = assay: Antiinflammatory activity in Balb/C mouse assessed as reduction in LPS-induced IL6 production in spleen at 1 umol/kg, sc administered LPS 15 mins post compound treatment measured after 4 hrs by ELISA; format: functional, organism-based; procedure, shortened: as §3
Mus musculus [24] = assay: Antiinflammatory activity in Balb/C mouse assessed as reduction in LPS-induced IL6 production in plasma at 1 umol/kg, sc administered LPS 15 mins post compound treatment measured after 4 hrs by ELISA; format: functional, organism-based; procedure, shortened: as §3
Mus musculus [25] = assay: Acute toxicity in Balb/C mouse assessed as change in food intake at 100 umol/kg, sc measured over 72 hrs; format: organism-based; details: in vivo; procedure, shortened: as §4
RAW264.7 [26] = assay: Cytoprotective activity against H2O2-induced oxidative stress in mouse RAW264.7 cells assessed as decrease in LDH release at 1 pM incubated for 2 hrs prior to H2O2 addition by colorimetric assay relative to control; parameters: scale not given: the % may be the effect or the level left
Mus musculus [27] = assay: Antiinflammatory activity in Balb/C mouse assessed as reduction in LPS-induced IL6 production in brain at 0.1 to 10 umol/kg, sc administered LPS 15 mins post compound treatment measured after 4 hrs by ELISA; format: functional, organism-based
RAW264.7 [28] = assay: Antiinflammatory activity in mouse RAW264.7 cells assessed as reduction in LPS-induced IL-6 production at 100 pM incubated for 2 hrs prior to LPS challenge measured after 24 hrs by ELISA; format: functional; procedure, shortened: as §1

COC(=O)CCN1CCc2cc(Cl)ccc21.Cc1ccc(S(C)(=O)=O)cc1
Activity (RAW264.7 [1]): Active
viability at 1 pM (RAW264.7 [2]): 89.7%
Activity (RAW264.7 [3]): 50%
viability at 24 h, 0.001 µM [4]: 104%
viability at 24 h, 1e-05 µM [5]: 106%
viability at 24 h, 0.1 µM [6]: 105%
Activity (RAW264.7 [7]): 50%
Activity (RAW264.7 [8]): Active
Activity (RAW264.7 [9]): 50%
viability at 24 h, 1e-06 µM [10]: 108%
viability at 24 h, 0.0001 µM [11]: 104%
viability at 24 h, 0.01 µM [12]: 107%

COC(=O)CCN1CCc2ccccc21.Cl
Activity (RAW264.7 [13]): 60%
Activity (Mus musculus [14]): Active
Activity (RAW264.7 [1]): Active
Activity (Mus musculus [15]): Non-Toxic
viability at 24 h, 0.001 µM [4]: 92.6%
viability at 24 h, 1e-05 µM [5]: 91.5%
Activity (RAW264.7 [16]): 16%
viability at 24 h, 0.1 µM [6]: 90.8%
Activity (Mus musculus [17]): Active
Activity (Mus musculus [18]): Non-Toxic
Activity (Mus musculus [19]): Non-Toxic
viability at 0.01 µM (RAW264.7 [20]): 85.9%
Activity (RAW264.7 [21]): Active
Activity (Mus musculus [22]): Active
Activity (Mus musculus [23]): Active
Activity (RAW264.7 [8]): Active
Activity (Mus musculus [24]): Active
Activity (Mus musculus [25]): Non-Toxic
Activity (RAW264.7 [26]): 16%
viability at 24 h, 1e-06 µM [10]: 95%
Activity (Mus musculus [27]): Active
Activity (RAW264.7 [28]): Active
viability at 24 h, 0.0001 µM [11]: 93.3%
viability at 24 h, 0.01 µM [12]: 91.8%
